Results on 167 variants are retold here after the RNAGym collection of RNA variant scans (doi:10.1126/science.aae0568).

B1: tRNA (parent)
chain: GUUCCGUUGGCGUAAUGGUAACGCGUCUCCCUCCUAAGGAGAAGACUGCGGGUUCGAGUCCCGUACGGAACG

Variants at the floor of the assay were thinned out.

This series covers variants of B1. Kind of series: yeast fitness relative to wild type (ratio to wild type); higher = fitter; tRNA-Arg(CCU), competitive growth, 37 C, YPD. The procedure, abridged:
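Variants of the tRNA-Arg(CCU) gene were chemically synthesised with a 3% per-site mutation rate across 69 sites and placed at the native genomic locus in Saccharomyces cerevisiae. Six parallel replicates of the pooled strains were competed in YPD at 37°C for 24 hours, and gene amplicons from the start and end populations were read by 100-nucleotide paired-end sequencing. Darwinian fitness relative to wild type was derived from changes in genotype frequencies. Genotypes required ≥ 100 starting reads, and estimates < 0.5 were set to 0.5.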
Turning to C30A G50C A69U, the yeast fitness was not above 0.5.

Consider C30A C62A, for which the yeast fitness is 0.589.

In the case of C30A A57U C61U A69G, the yeast fitness was not above 0.5.

Consider C30A A57G A70U, for which the yeast fitness came to 0.765.

Consider C30A U54C, for which the yeast fitness stood at 0.811.

On to C30A A65G G67C, for which the yeast fitness was determined as 0.526.

As for C30A A45U C49A G63U A70U, the yeast fitness worked out at 0.523.

On to C30A G39C A57G, for which the yeast fitness was not above 0.5.

For the variant C30A G51A G52A U53C G56A C61G, the yeast fitness is not above 0.5.

Regarding C30A C31U A45C C55G, the yeast fitness came out at 0.522.

On to C30A U59G A69G, for which the yeast fitness turned out to be 0.599.

With C30A A45U C49A G50A G63U A70U, the yeast fitness is not above 0.5.

C30A C49A A57U A70G: the yeast fitness turned out to be 0.509.

Regarding C30A C31G, the yeast fitness was 1.

On to C30A C31A, for which the yeast fitness is 0.611.

As to C30A G50A A69C, the yeast fitness is 0.675.

With C30A G41C A69C, the yeast fitness came out at 0.598.

Consider C30A U54A A69C, for which the yeast fitness was determined as 0.539.

Regarding C30G A40C C55A G58C A65U A70U, the yeast fitness stood at 0.769.

Consider C30G A45C, for which the yeast fitness was determined as 0.669.

Consider C30A C31U A36G C55U, for which the yeast fitness is not above 0.5.

For the variant C30G A40C C55G, the yeast fitness is 0.624.

On to C30G A43G, for which the yeast fitness stood at 0.589.

Consider C30A C61A, for which the yeast fitness is 0.721.

As for C30A C61G, the yeast fitness was determined as 0.651.

For the variant C30A G68A A69C, the yeast fitness is 0.629.

Consider C30A C61U C62A A70G, for which the yeast fitness was not above 0.5.

On to C30A A43U G58C U64G, for which the yeast fitness is not above 0.5.

Consider C30A G44C, for which the yeast fitness turned out to be 0.795.

On to C30A G41C A45G G67C, for which the yeast fitness was not above 0.5.

Turning to C30G A36U C49G U53C G58C G67A A70U, the yeast fitness was not above 0.5.

In the case of C30G A43U G48C C55A G63A, the yeast fitness is not above 0.5.

On to C30G A40G A45G G52C A57C C60U A70C, for which the yeast fitness is not above 0.5.

Regarding C30A G63U U64A, the yeast fitness is not above 0.5.

In the case of C30G A36G U53A G68A, the yeast fitness is not above 0.5.

As to C30G A42U G58C, the yeast fitness is not above 0.5.

For C30A G58C, the yeast fitness was 1.

Turning to C30A A40U G51C C61U, the yeast fitness turned out to be 0.646.

In the case of C30A C55U, the yeast fitness is 0.686.

For the variant C30A C55G, the yeast fitness is 0.596.

For the variant C30A C34A C49U, the yeast fitness was not above 0.5.

As for C30A A43C A65G, the yeast fitness turned out to be 0.97.

Consider C30A G63A, for which the yeast fitness was 0.83.

Regarding C30A C49U, the yeast fitness is 0.898.

Take C30A C49G: the yeast fitness is 0.798.

Turning to C30A C62U A70U, the yeast fitness turned out to be 0.709.

Take C30A A45U C49A G51A C62G: the yeast fitness was not above 0.5.

C30A A43U A65U: the yeast fitness came out at 0.608.

Turning to C30A C31U A36G G50A C66U, the yeast fitness was not above 0.5.

Take C30A G44A A45C: the yeast fitness was not above 0.5.

With C30A A45C C46U A57C, the yeast fitness is not above 0.5.

As to C30A C33G A45U U59C, the yeast fitness was 0.543.

Turning to C30A A65C C66U, the yeast fitness is not above 0.5.

C30A G44C U59A A69U: the yeast fitness was determined as 0.65.

As for C30A A40G C66A, the yeast fitness is not above 0.5.

For the variant C30A C49U A69U, the yeast fitness was 0.682.

For C30A A37G, the yeast fitness was 0.86.

For the variant C30G A37G A40C C55A G58C A65U A70U, the yeast fitness came out at 0.542.

Take C30A C31G G67C: the yeast fitness is 0.546.

Turning to C30G A37G A43U, the yeast fitness was 0.593.

C30G A42G U64G: the yeast fitness is not above 0.5.

For the variant C30G A37U U47C C60A, the yeast fitness stood at 0.68.

As to C30A C31U C66U A69U, the yeast fitness is not above 0.5.

Turning to C30A G50A G56A, the yeast fitness stood at 0.742.

Turning to C30A C49A C61U, the yeast fitness is not above 0.5.

For C30A U47C C66U A70U, the yeast fitness was not above 0.5.

Turning to C30A G38A C55A A65C, the yeast fitness stood at 0.58.

Regarding C30G A37G, the yeast fitness turned out to be 0.513.

On to C30G A37U, for which the yeast fitness was 0.615.

As to C30G A37C, the yeast fitness came to 0.673.

In the case of C30G A37C G38A A40U A45G, the yeast fitness was not above 0.5.

Regarding C30A A42C G56A A57U, the yeast fitness worked out at 0.558.

Consider C30A U64C, for which the yeast fitness was 0.885.

With C30G A37C A42G A57U, the yeast fitness was determined as 1.01.

Turning to C30A C46A G56A A69U, the yeast fitness was not above 0.5.

On to C30A C34A, for which the yeast fitness was found to be 0.76.

With C30A C34U, the yeast fitness stood at 0.752.

As to C30A A40U G41C C61G G63C, the yeast fitness was not above 0.5.

On to C30A A57U C61A A69G, for which the yeast fitness was not above 0.5.

As to C30G A42U C61A, the yeast fitness worked out at 0.639.

Regarding C30A G48A, the yeast fitness was 1.06.

Consider C30A G39C, for which the yeast fitness amounted to 0.656.

With C30A U32A A57C, the yeast fitness is not above 0.5.

On to C30A C31U A45C C49U C55G, for which the yeast fitness was not above 0.5.

In the case of C30A G50A, the yeast fitness was 0.677.

For C30A A42G, the yeast fitness came to 0.809.

Turning to C30G A40G, the yeast fitness amounted to 0.605.

C30G A40C: the yeast fitness stood at 0.595.

Regarding C30A C55G A57C C62G G68C, the yeast fitness worked out at 0.513.

In the case of C30A G38A, the yeast fitness was determined as 0.783.

For C30A C62A A70G, the yeast fitness turned out to be 0.547.

With C30A C46U, the yeast fitness worked out at 0.939.

Turning to C30A A57G, the yeast fitness is 0.74.

C30A C46U G52C: the yeast fitness was 0.568.

C30A C46U G52C C66U: the yeast fitness is not above 0.5.

Turning to C30A U35A, the yeast fitness was found to be 0.569.

As to C30A C34G A65U, the yeast fitness is not above 0.5.

As to C30A C61A A65G C66G A70G, the yeast fitness was not above 0.5.

As to C30A C46G G51A, the yeast fitness was found to be 0.593.

With C30A A37G C55U A57G U64A, the yeast fitness is not above 0.5.

With C30A C33A C62A, the yeast fitness was not above 0.5.

As for C30A G38A G44A, the yeast fitness was not above 0.5.

As for C30G A40G G52C A57C C60U A70C, the yeast fitness is not above 0.5.

For the variant C30A C34G C60A U64A, the yeast fitness was determined as 0.541.

Take C30A G52C A69C: the yeast fitness is not above 0.5.

On to C30A A43G A69U, for which the yeast fitness was 0.618.

C30G A37C G68A: the yeast fitness was not above 0.5.

Regarding C30A G51A G67U, the yeast fitness is not above 0.5.

Take C30A C34A A43C C62U: the yeast fitness was not above 0.5.

Consider C30A G39A U47A G63C, for which the yeast fitness amounted to 0.528.

For C30A C60U, the yeast fitness turned out to be 0.727.

In the case of C30A C60G, the yeast fitness was 0.635.

Regarding C30G A42C G56A, the yeast fitness was not above 0.5.

As to C30A A42G G50A C62U, the yeast fitness was not above 0.5.

Turning to C30G A45C C61A G67C, the yeast fitness is not above 0.5.

In the case of C30G A36G A57U A65U, the yeast fitness came out at 0.555.

As to C30A U53A, the yeast fitness stood at 0.618.

As for C30A A43U C55G G63C G67C, the yeast fitness was not above 0.5.

Consider C30A U47C C61A A65C, for which the yeast fitness was not above 0.5.

Consider C30G A37G C61U, for which the yeast fitness was not above 0.5.

For C30A U35A A42G A43C, the yeast fitness was not above 0.5.

On to C30A C31U A45C C55G C60A, for which the yeast fitness is not above 0.5.

With C30A C46G G56A, the yeast fitness is 0.74.

For C30G A37U G38A A57C A65C, the yeast fitness was not above 0.5.

Turning to C30A A69U, the yeast fitness stood at 0.963.

On to C30A G50A G67A, for which the yeast fitness was 0.543.

For the variant C30A G52A A57U, the yeast fitness is not above 0.5.

Regarding C30A A42G G44A, the yeast fitness came to 0.704.

Turning to C30A A42C A70C, the yeast fitness was 0.819.

As for C30A A40U, the yeast fitness stood at 0.819.

Regarding C30A A40G, the yeast fitness worked out at 0.979.

Consider C30A G68C, for which the yeast fitness is 0.823.

As to C30A G68A, the yeast fitness was determined as 0.862.

For the variant C30A A45C C46U, the yeast fitness amounted to 0.613.

For C30A U53A C66U, the yeast fitness is not above 0.5.

For C30A C31A G38A C49U G52A C66U, the yeast fitness is not above 0.5.

Regarding C30A C31U C33U A37C, the yeast fitness is not above 0.5.

Turning to C30A U32A U35G G67A, the yeast fitness is not above 0.5.

Consider C30A A40G A65G, for which the yeast fitness was found to be 0.967.

Consider C30A A45G, for which the yeast fitness is 0.896.

For the variant C30A A45U, the yeast fitness worked out at 0.997.

C30G A43C C60G: the yeast fitness was not above 0.5.

Consider C30A G38A A42U, for which the yeast fitness was not above 0.5.

In the case of C30A C31G C49A C60U G67A, the yeast fitness turned out to be 0.526.

Regarding C30G A43G C49G, the yeast fitness was 0.544.

C30A G56U A65G C66U: the yeast fitness is not above 0.5.

As for C30A C31U A42C, the yeast fitness came to 0.943.

As to C30A A40G A42U C62A, the yeast fitness was not above 0.5.

Take C30A G67A: the yeast fitness was 0.822.

For C30A G41A A42C G50C A70G, the yeast fitness was not above 0.5.

For the variant C30A C34G A45U, the yeast fitness was not above 0.5.

Take C30A C33U: the yeast fitness is 0.738.

As for C30G A36C C49A C55A G63C A69C, the yeast fitness is 0.608.

For the variant C30A C31G U32A C60U, the yeast fitness is not above 0.5.

Turning to C30A A70U, the yeast fitness stood at 1.02.

C30A A70G: the yeast fitness is 0.983.

On to C30A U59C, for which the yeast fitness is 0.863.

In the case of C30A A43U, the yeast fitness came out at 0.936.

Consider C30A A43G, for which the yeast fitness amounted to 0.958.

For the variant C30A C55U A70C, the yeast fitness worked out at 0.545.

Consider C30A G58C G63A, for which the yeast fitness was not above 0.5.

Take C30A U32C: the yeast fitness was 0.892.

As to C30A U32G, the yeast fitness came out at 0.624.

Consider C30A U32A G38A C55A A65C, for which the yeast fitness was not above 0.5.

As to C30A C31G G38C A57C, the yeast fitness was not above 0.5.

For the variant C30G A37G C55G, the yeast fitness is 0.537.

Regarding C30A C34U G58C, the yeast fitness is not above 0.5.
